Measurements pooled from the literature.
Each line is one published result; the experiments were not run side by side.
Effect on: cell growth or viability

CC(=O)Nc1ccc(/C(C)=N/N=c2\sc(C(C)=O)nn2-c2ccc(C)cc2)cc1  viability (MCF7; MTT; 10 µM): 5.39%
O=C(Nc1ccccc1)Nc1ccc(Oc2nnc(-c3ccc(Cl)cc3)c3ccccc23)cc1  viability (MCF7; MTT; 1.25 µM, 24 h): 3.85%
COc1ccc(COC[C@@](O)(CNCc2ccccc2)[C@@H]2CC[C@@H](C)C[C@H]2OCc2ccc(OC)cc2)cc1  inhibition (MCF7; MTT; 10 µM, 72 h): 96.2%
S=C(Nc1ccccc1)Nc1ccc(Oc2nnc(-c3ccc(Cl)cc3)c3ccccc23)cc1  cell death (MCF7; MTT; 10 µM): 97.2%
C[C@@H]1CC[C@@H]([C@](O)(CNCc2cccc3ccccc23)COCc2ccccc2)[C@H](OCc2ccccc2)C1  inhibition (MCF7; MTT; 10 µM, 72 h): 81.1%
CCOC(=O)c1nn(-c2cccc(Cl)c2)/c(=N/N=C(\C)c2ccc(NC(=O)c3ccccc3)cc2)s1  viability (MCF7; MTT; 0.312 µM): 6.34%
CC(=NNC(=O)c1ccccc1)c1ccc(Nc2nnc(-c3ccc(Cl)cc3)c3ccccc23)cc1  cell death (MCF7; MTT; 0.625 µM): 1.42%
C=CC(=O)NC1CCN(c2ncc3ncnc(Nc4ccc(Oc5ccc6c(c5)ncn6C)c(C)c4)c3n2)CC1  EC50 (SW-620): 82.4 nM
C[C@@H]1CC[C@@H]([C@](C)(O)Cn2cnc3ccccc32)[C@H](OCc2ccccc2)C1  inhibition (MCF7; MTT; 10 µM, 72 h): 51%
O=C(Nc1ccc(Oc2nnc(-c3ccc(Cl)cc3)c3ccccc23)cc1)c1cccc([N+](=O)[O-])c1  cell death (MCF7; MTT; 78 nM): 4.29%
CCOC(=O)c1nn(-c2cccc(Cl)c2)/c(=N/N=C(\C)c2ccc(NC(=O)c3ccc(Cl)cc3)cc2)s1  viability (MCF7; MTT; 1.25 µM): 3.36%
C[C@@H]1CC[C@@H]([C@](C)(O)CNCc2ccccc2F)[C@H](OCc2ccccc2)C1  inhibition (MCF7; MTT; 10 µM, 72 h): 39%
CC(=NNC(=S)Nc1ccccc1)c1ccc(Nc2nnc(-c3ccc(Cl)cc3)c3ccccc23)cc1  cell death (MCF7; MTT; 0.625 µM): 43%
COc1ccc(CNC[C@](O)(COCc2ccc(OC)cc2)[C@@H]2CC[C@@H](C)C[C@H]2OCc2ccc(OC)cc2)cc1  inhibition (MCF7; MTT; 10 µM, 72 h): 101%
CC(=NNC(=O)c1ccccc1Cl)c1ccc(Nc2nnc(-c3ccc(Cl)cc3)c3ccccc23)cc1  viability (MCF7; MTT; 0.312 µM, 24 h): 99.9%
CC(=O)c1nn(-c2ccccc2Cl)/c(=N/N=C(\C)c2ccc(NC(=O)c3ccccc3)cc2)s1  viability (MCF7; MTT; 0.312 µM): 7.5%
Cc1c(C(=O)O)ccc2c3n(nc12)[C@@H]1[C@H](C3)N(CC2CC2)[C@@]2(C(=O)Nc3cc(Cl)ccc32)[C@H]1c1cccc(Cl)c1F  GI50 (SJSA-1; resazurin): 7 nM
COc1ccc(CNC[C@@](C)(O)[C@@H]2CC[C@@H](C)C[C@H]2OCc2ccccc2)cc1  inhibition (MCF7; MTT; 30 µM, 72 h): 97%
CC(=O)c1nn(-c2ccc(C)cc2)/c(=N/N=C(\C)c2ccc(NC(=O)c3ccccc3)cc2)s1  viability (MCF7; MTT; 0.312 µM): 4.36%
CC(=NNC(N)=S)c1ccc(Nc2nnc(-c3ccc(Cl)cc3)c3ccccc23)cc1  cell death (MCF7; MTT; 78 nM): 9.65%
C[C@@H]1CC[C@@H]([C@](C)(O)Cn2ccnc2)[C@H](OCc2ccccc2)C1  inhibition (MCF7; MTT; 30 µM, 72 h): 34.6%
